High-throughput results (PubChem BioAssay)
SENP6 block: SENP6 protease inhibitors, primary screen, biochemical, luminescence, uHTS; Sentrin-specific protease 6 (Homo sapiens), Q9GZR1; Recombinant SENP6 catalytic domain, aminoluciferin luminescence; inhibition, % at 10 µM; 330,000 compounds, 1.8% hits;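 active = inhibition above about 50% at the single tested dose, limit read from the data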
SENP7 inh: SENP7 protease inhibitors, primary screen, biochemical, luminescence, uHTS; Sentrin-specific protease 7 (Homo sapiens), Q9BQF6; recombinant SENP7, Z-RLRGG-aminoluciferin luminescence, 40 min; inhibition, % at 5 µM; 330,000 compounds, 1.5% hits; AID 434973, 2010;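 active = inhibition above about 50% at the single test dose, limit read from the data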
Target sequence (Q9BQF6 706-1050 limits assumed): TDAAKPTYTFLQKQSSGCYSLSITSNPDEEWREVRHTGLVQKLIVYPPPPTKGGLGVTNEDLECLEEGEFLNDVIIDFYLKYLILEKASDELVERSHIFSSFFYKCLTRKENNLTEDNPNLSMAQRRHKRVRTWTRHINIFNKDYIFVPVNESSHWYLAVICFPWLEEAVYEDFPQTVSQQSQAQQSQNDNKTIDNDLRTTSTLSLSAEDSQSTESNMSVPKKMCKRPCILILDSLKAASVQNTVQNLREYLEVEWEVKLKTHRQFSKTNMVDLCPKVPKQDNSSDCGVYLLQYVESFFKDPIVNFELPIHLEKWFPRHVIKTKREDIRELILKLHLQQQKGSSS
SENP1 FRET inh: human SENP1 catalytic domain inhibitors, primary screen, biochemical, FRET, uHTS; Sentrin-specific protease 1 (Homo sapiens), Q9P0U3; recombinant SENP1 catalytic domain, CyPet-SUMO1-YPet FRET cleavage; inhibition, % at 10 µM; 360,000 compounds, 0.21% hits; AID 624204, 2012;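 active = inhibition at least 30% at 10 µM, raw YFP signal under a set limit, fluorescence ratio 0.5 to 1.5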
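Test system: recombinant human SENP1 catalytic domain, His6-tagged / Medium: pH 8 Tris buffer with EDTA, NaCl, BME, BSA, NP40, catalase / Also added: SUMO1 FRET substrate flanked by Cypet and Ypet, 25 nM / Times: 50 min reaction at room temperature / Signal: FRET, CFP and YFP emission / Control set: no-enzyme low control and enzyme-plus-DMSO high control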
SENP8 block-1: human SENP8 protease inhibitors, primary screen, biochemical, fluorescence, Nedd8 protein substrate, uHTS | 360,000 compounds, 0.64% hits | Sentrin-specific protease 8 (Homo sapiens), Q96LD8 | inhibition, % at 20 µM | recombinant SENP8 | AID 602440, 2012; in the data active = inhibition mostly above about 40%, no sharp cut-off; inactive = mostly below about 27%
SENP8 block-2: SENP8 protease inhibitors, primary screen, biochemical, luminescence; purified SENP8, Z-RLRGG-aminoluciferin cleavage; inhibition, % at 10 µM; 330,000 compounds, 1.2% hits; in the data active = inhibition above about 50%
SENP8 conf: SENP8 protease inhibitors, retest, confirmation, biochemical, luminescence, single concentration. shares compounds with SENP7 inh. Recombinant SENP8, Z-RLRGG-aminoluciferin luminescence, 60 min. inhibition, % at 12.5 µM. 6,200 compounds, 40% hits;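 active = mean inhibition across replicates above about 50%, limit read from the data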
SENP6 conf: SENP6 protease inhibitors, confirmation, biochemical, luminescence, single concentration; shares compounds with SENP7 inh; recombinant SENP6, Z-RLRGG-aminoluciferin luminescence; inhibition, % at 12.5 µM; 6,200 compounds, 58% hits
SENP7 conf: SENP7 protease inhibitors, retest, confirmation, biochemical, luminescence, single concentration. shares compounds with SENP7 inh. recombinant SENP7, Z-RLRGG-aminoluciferin luminescence, 40 min. inhibition, % at 12.5 µM. 6,200 compounds, 69% hits. AID 488917, 2010
Casp3 select: caspase-3 protease inhibitors, confirmation, selectivity assay for SENP inhibitor project, biochemical, single concentration; shares compounds with SENP7 inh; purified caspase-3, Z-DEVD-aminoluciferin luminescence, 60 min; inhibition, % at 12.5 µM; 6,200 compounds, 60% hits; AID 488918, 2010;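 active = mean inhibition above about 50%, limit read from the data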
Target sequence (P42574 28-227 limits assumed): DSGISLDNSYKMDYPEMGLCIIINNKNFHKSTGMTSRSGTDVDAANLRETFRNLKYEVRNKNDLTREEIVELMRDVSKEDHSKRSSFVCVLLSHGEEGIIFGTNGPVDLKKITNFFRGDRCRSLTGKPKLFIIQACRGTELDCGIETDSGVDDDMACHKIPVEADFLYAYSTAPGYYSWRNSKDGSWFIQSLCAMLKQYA
Luc interf: counter-screen for SENP inhibitors: luminescence interference; shares compounds with SENP7 inh; inhibition, % at 12.5 µM; AID 488919; 6,200 compounds, 39% hits; Pre-incubated SENP8/Z-RLRGG-aminoluciferin, luciferase luminescence interference;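 active = mean inhibition above about 50% when retested at one dose, limit read from the data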
Of the large screens only hits and unclear results are named; the others gave an inactive call (follow-up assays come after a bar, where shown). An excerpt weighted towards active compounds, which were near 2.5% of everything screened.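 Rule for the calls, unless noted: active = mean inhibition above about 50% in the one-dose retest (limit read from the data); inactive = the rest.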

Cc1ccc(NC(=O)O/N=C/c2c(C)nn(C(C)(C)C)c2C)cc1Cl	SENP6 block 52, SENP7 inh 52 | SENP8 conf inactive | SENP6 conf inactive | SENP7 conf inactive | Casp3 select inactive | Luc interf inactive
Clc1cccc(-c2nc(-c3ccccn3)no2)c1	SENP6 block 96, SENP7 inh 98, SENP8 block-2 92 | SENP8 conf 97 | SENP6 conf 98 | SENP7 conf 102 | Casp3 select 97 | Luc interf 97
CC(C)=CCC/C(C)=C/CC/C(C)=N/O	none
CCCOc1ccc(OCCSc2ncccn2)cc1	SENP6 block 78, SENP7 inh 65 | SENP8 conf inactive | SENP6 conf 54 | SENP7 conf 86 | Casp3 select 53 | Luc interf inactive
O=C1CC(c2nc3ccccc3[nH]2)CN1c1ccccc1 (stereo not given)	none
O=C(O)c1ccc(N=Nc2c(-c3ccccc3)[nH]oc2=O)cc1	SENP8 block-2 59.2 | SENP8 conf inactive | SENP6 conf inactive | SENP7 conf inactive | Casp3 select inactive | Luc interf inactive
Cc1ccc(OCc2cc(C(=O)N3CCN(CC(=O)NC(C)C)CC3)no2)cn1	none
CC(C)Oc1cc(F)ccc1-c1cc(C(=O)NCCc2ccncc2)[nH]n1	none (no result: SENP6 block, SENP7 inh, SENP8 block-2)
O=C(Nc1ccon1)c1cc2c(s1)CCCC2	SENP6 block 89, SENP7 inh 93, SENP8 block-2 84 | SENP8 conf inactive | SENP6 conf 90 | SENP7 conf 100 | Casp3 select 92 | Luc interf 63
CCOC(=O)c1cc2occc2n1CC(=O)Nc1ccc(OC)cc1OC	none
N/C(=N\OC(=O)c1ccccc1Cl)c1ccncc1	none
COc1cccc(/C=C/C(=O)Nc2ccccc2N2CCOCC2)c1	none
Cc1cc(C(=O)Nc2ccc(OCc3ccccc3)cc2)c(C)o1	SENP6 block 101.4, SENP7 inh 99.5, SENP8 block-2 94.1 | SENP8 conf 73.7 | SENP6 conf 96.4 | SENP7 conf 101.4 | Casp3 select 95.1 | Luc interf 64.4
c1ccc(-c2ccc(-c3nc(-c4ccccn4)no3)cc2)cc1	SENP6 block 98, SENP7 inh 98, SENP8 block-2 97 | SENP8 conf inactive | SENP6 conf 74 | SENP7 conf 81 | Casp3 select 97 | Luc interf inactive
CCOc1ccccc1NC(=O)COC(=O)C(CC)c1ccccc1 (stereo not given)	none
c1ccc(-c2noc(-c3ccno3)n2)nc1	none
Cc1ccnc(NC(=O)CCC(=O)c2cccs2)c1	SENP6 block 87, SENP7 inh 56, SENP8 block-2 75 | SENP8 conf 92 | SENP6 conf 91 | SENP7 conf 99 | Casp3 select 95 | Luc interf 91
CC1(C(=O)NS(=O)(=O)c2cccc(Cl)c2)CCN1C(=O)Cc1cc(F)ccc1F (stereo not given)	none (no result: SENP6 block, SENP7 inh, SENP8 block-2)
CCn1c(SCc2nc(-c3ccc(OC)c(OC)c3)no2)nnc1-c1cccs1	none
C#CCn1cnc2c(cnn2-c2ccc(C)c(C)c2)c1=O	none
COc1ccc(NC(=S)N(CCO)Cc2cc3c(C)cc(C)cc3[nH]c2=O)cc1	SENP6 block 89 | SENP8 conf inactive | SENP6 conf inactive | SENP7 conf inactive | Casp3 select inactive | Luc interf inactive
COc1ccc2c(c1)CCC(C)N2C(=O)C(=O)c1c[nH]c2ccccc12 (stereo not given)	none
COc1ccc2nc(NC(=O)c3cccc(OCc4c(C)noc4C)c3)sc2c1	SENP6 block 59.9 | SENP8 conf inactive | SENP6 conf inactive | SENP7 conf 70.9 | Casp3 select inactive | Luc interf inactive
CCN(CC)c1ccc(/C=N/N2C(C)CCCC2C)c(O)c1 (stereo not given)	none
COc1cc(C(=O)C(=O)N2CCC(Cc3ccccc3)CC2)cc2ccccc12	none (no result: SENP6 block, SENP7 inh, SENP8 block-2)
O=C(Cc1ccccc1)Oc1coc(CSc2ncccn2)cc1=O	none
C=CCNC(=O)C(=O)Nc1ccc2c(c1)N(S(=O)(=O)c1cccs1)CCC2	none
CSc1nc2ccc(NC(=O)c3cc4ccccc4o3)cc2s1	SENP7 inh 93, SENP8 block-2 69 | SENP8 conf inactive | SENP6 conf 60 | SENP7 conf 84 | Casp3 select inactive | Luc interf inactive
COc1ccc(C(=O)O/N=C(/C)c2cccs2)cc1	SENP6 block 98, SENP7 inh 99, SENP8 block-2 97 | SENP8 conf inactive | SENP6 conf 101 | SENP7 conf 104 | Casp3 select 99 | Luc interf 99
CCN1CCN(CCC(=O)Nc2cc(OC)cc(OC)c2)CC1	none
Cc1ccc(OCCCCN2CCCCC2)cc1	none
Cc1ccc(/C=N/OC(=O)c2nn(C)cc2Cl)cc1	SENP6 block 66, SENP7 inh 66, SENP8 block-2 50 | SENP8 conf inactive | SENP6 conf inactive | SENP7 conf 62 | Casp3 select inactive | Luc interf inactive
O=C(O)/C=C/c1cccc(NC(=O)c2ccc(Cl)cc2)c1	SENP6 block 74, SENP7 inh 59, SENP8 block-2 61 | SENP8 conf 66 | SENP6 conf 63 | SENP7 conf 88 | Casp3 select 84 | Luc interf 71
O=C(NCc1ccco1)c1cc2ccc(O)cc2oc1=O	SENP6 block 98, SENP7 inh 96, SENP8 block-2 95 | SENP8 conf 99 | SENP6 conf 100 | SENP7 conf 103 | Casp3 select 99 | Luc interf 99
N#Cc1c(C(F)(F)F)cc(=O)n2c1[nH]c1ccccc12	SENP6 block 83, SENP8 block-2 71 | SENP8 conf inactive | SENP6 conf 75 | SENP7 conf 91 | Casp3 select 79 | Luc interf 76
